Data reported in ChEMBL document CHEMBL4689842, “EUbOPEN Chemogenomics Library wave 1” (2021).
“And” between values parts separate entries of the source, which are not always exact repeats. Equal entries are not always repeated.

Experiments:
Type in all cases: toxicity, cell-based
[1] = tested on: HEK-293T; assay: Incucyte cell viability with HEK293T; settings: human, 10 µM, compound concentration 10 uM; also: filed as whole numbers so only -1 and 0 and 1 occur
[2] = tested on: Fibroblast; assay: Incucyte cell viability with human fibroblast; settings: 10 µM, compound concentration 10 uM; also: filed as whole numbers so only -1 and 0 and 1 occur
[3] = tested on: Fibroblast; assay: Multiplex assay against human fibroblast; settings: 10 µM, compound concentration 10 uM
How it was run: (§1)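 Phenotypes for tubulin, mitochondrial mass and membrane permeability are expressed as per cents of healthy-nucleus cells. Cells were stained live at seeding with Hoechst33342, BioTracker Green Microtubule Cytoskeleton Dye, MitoTracker Red and Annexin V Alexa Fluor 680, then imaged after compound addition on a CQ1 microscope at 37°C and 5% CO2. Machine-learning gating in CellPathfinder separated Hoechst high-intensity objects from normal cells, divided normal cells by nuclear state (healthy, pyknosed, fragmented) and divided pyknosed cells into mitotic or apoptotic.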

[4] = tested on: U2OS; assay: Multiplex assay against U2OS; settings: human, 10 µM, compound concentration 10 uM; how it was run: as §1
[5] = tested on: HEK-293T; assay: Multiplex assay against HEK293T; settings: human, 10 µM, compound concentration 10 uM; how it was run: as §1;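 as to Population Tubulin-Different-Phenotype (%): share of the cells with healthy nuclei that show this phenotype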
[6] = tested on: U2OS; assay: Incucyte cell viability with U2OS; settings: human, 10 µM, compound concentration 10 uM; also: filed as whole numbers so only -1 and 0 and 1 occur
[7] = 6 h, replicate number 1, timepoint 6 hours
[8] = 12 h, replicate number 1, timepoint 12 hours
[9] = 18 h, replicate number 1, timepoint 18 hours
[10] = 24 h, replicate number 1, timepoint 24 hours

Cn1c(-c2csc(C3CCN(CC4=NC5N=CC=CC5N4)CC3)n2)nc2ccccc21 (configuration not stated) [BAY-070]
Growth Rate [1, 7]: 0 | Growth Rate [1, 8]: 0 | Growth Rate [1, 9]: 0 | Growth Rate [1, 10]: 0 | Growth Rate ([2]; 0 h, replicate number 2, timepoint 0 hours): 1 | Growth Rate [2, 7]: 0 | Growth Rate [2, 8]: 1 | Growth Rate [2, 9]: 1 | Growth Rate [2, 10]: 1 | Population Apoptotic (%) ([3]; 12 h, replicate 1): 66% and 86% | Population Fragmented Nuclei (%) ([3]; 12 h, replicate 1): 30% and 26% | Population Healthy Nuclei (%) ([3]; 12 h, replicate 1): 53% and 58% | Population Hoechst High Intensity Objects (%) ([3]; 12 h, replicate 1): 11% and 14% | Population Membrane Permeable-Phenotype (%) ([3]; 12 h, replicate 1): 12% and 9% | Population Mitochondria Different-Phenotype (%) ([3]; 12 h, replicate 1): 4% | Population Mitotic Cells (%) ([3]; 12 h, replicate 1): 33% and 13% | Population Normal (%) ([3]; 12 h, replicate 1): 88% and 85% | Population Pyknosed Nuclei (%) ([3]; 12 h, replicate 1): 15% | Total Cell Count ([3]; 12 h, replicate 1): 238 and 282 | Population Fragmented Nuclei (%) ([3]; 12 h, replicate 2): 66% and 53% | Population Healthy Nuclei (%) ([3]; 12 h, replicate 2): 21% and 36% | Population Hoechst High Intensity Objects (%) ([3]; 12 h, replicate 2): 33% and 37% | Population Membrane Permeable-Phenotype (%) ([3]; 12 h, replicate 2): 36% and 29% | Population Normal (%) ([3]; 12 h, replicate 2): 66% and 62% | Population Pyknosed Nuclei (%) ([3]; 12 h, replicate 2): 11% and 10% | Total Cell Count ([3]; 12 h, replicate 2): 77 and 75 | Population Apoptotic (%) ([3]; 24 h, replicate 1): 51% and 62% | Population Fragmented Nuclei (%) ([3]; 24 h, replicate 1): 23% and 16% | Population Healthy Nuclei (%) ([3]; 24 h, replicate 1): 61% and 67% | Population Hoechst High Intensity Objects (%) ([3]; 24 h, replicate 1): 10% and 13% | Population Membrane Permeable-Phenotype (%) ([3]; 24 h, replicate 1): 9% and 8% | Population Mitotic Cells (%) ([3]; 24 h, replicate 1): 48% and 37% | Population Normal (%) ([3]; 24 h, replicate 1): 89% and 86% | Population Pyknosed Nuclei (%) ([3]; 24 h, replicate 1): 15% and 16% | Total Cell Count ([3]; 24 h, replicate 1): 222 and 285 | Population Fragmented Nuclei (%) ([3]; 24 h, replicate 2): 65% and 57% | Population Healthy Nuclei (%) ([3]; 24 h, replicate 2): 23% and 30% | Population Hoechst High Intensity Objects (%) ([3]; 24 h, replicate 2): 41% and 29% | Population Membrane Permeable-Phenotype (%) ([3]; 24 h, replicate 2): 30% and 22% | Population Mitotic Cells (%) ([3]; 24 h, replicate 2): 100% and 42% | Population Normal (%) ([3]; 24 h, replicate 2): 58% and 70% | Population Pyknosed Nuclei (%) ([3]; 24 h, replicate 2): 11% | Population Tubulin-Different-Phenotype (%) ([3]; 24 h, replicate 2): 40% and 50% | Total Cell Count ([3]; 24 h, replicate 2): 74 and 84 | Population Fragmented Nuclei (%) ([4]; 12 h, replicate 1): 2% and 3% | Population Healthy Nuclei (%) ([4]; 12 h, replicate 1): 90% | Population Hoechst High Intensity Objects (%) ([4]; 12 h, replicate 1): 5% and 3% | Population Membrane Permeable-Phenotype (%) ([4]; 12 h, replicate 1): 6% | Population Mitochondria Different-Phenotype (%) ([4]; 12 h, replicate 1): 10% | Population Mitotic Cells (%) ([4]; 12 h, replicate 1): 91% and 70% | Population Normal (%) ([4]; 12 h, replicate 1): 94% and 96% | Population Pyknosed Nuclei (%) ([4]; 12 h, replicate 1): 6% and 11% | Population Tubulin-Different-Phenotype (%) ([4]; 12 h, replicate 1): 22% and 8% | Total Cell Count ([4]; 12 h, replicate 1): 183 and 214 | Population Fragmented Nuclei (%) ([4]; 12 h, replicate 2): 13% and 7% | Population Healthy Nuclei (%) ([4]; 12 h, replicate 2): 84% and 89% | Population Hoechst High Intensity Objects (%) ([4]; 12 h, replicate 2): 12% and 13% | Population Membrane Permeable-Phenotype (%) ([4]; 12 h, replicate 2): 19% and 8% | Population Mitochondria Different-Phenotype (%) ([4]; 12 h, replicate 2): 21% and 25% | Population Mitotic Cells (%) ([4]; 12 h, replicate 2): 100% and 66% | Population Normal (%) ([4]; 12 h, replicate 2): 87% and 86% | Population Pyknosed Nuclei (%) ([4]; 12 h, replicate 2): 2% | Population Tubulin-Different-Phenotype (%) ([4]; 12 h, replicate 2): 19% and 34% | Total Cell Count ([4]; 12 h, replicate 2): 96 and 145 | Population Apoptotic (%) ([4]; 24 h, replicate 1): 50% and 40% | Population Fragmented Nuclei (%) ([4]; 24 h, replicate 1): 5% and 3% | Population Healthy Nuclei (%) ([4]; 24 h, replicate 1): 88% and 92% | Population Hoechst High Intensity Objects (%) ([4]; 24 h, replicate 1): 3% and 2% | Population Membrane Permeable-Phenotype (%) ([4]; 24 h, replicate 1): 10% | Population Mitochondria Different-Phenotype (%) ([4]; 24 h, replicate 1): 17% and 14% | Population Mitotic Cells (%) ([4]; 24 h, replicate 1): 50% and 60% | Population Normal (%) ([4]; 24 h, replicate 1): 96% and 97% | Population Pyknosed Nuclei (%) ([4]; 24 h, replicate 1): 6% and 3% | Population Tubulin-Different-Phenotype (%) ([4]; 24 h, replicate 1): 15% and 30% | Total Cell Count ([4]; 24 h, replicate 1): 265 and 259 | Population Apoptotic (%) ([4]; 24 h, replicate 2): 20% and 33% | Population Fragmented Nuclei (%) ([4]; 24 h, replicate 2): 7% and 6% | Population Healthy Nuclei (%) ([4]; 24 h, replicate 2): 87% and 84% | Population Hoechst High Intensity Objects (%) ([4]; 24 h, replicate 2): 12% | Population Mitochondria Different-Phenotype (%) ([4]; 24 h, replicate 2): 25% and 27% | Population Mitotic Cells (%) ([4]; 24 h, replicate 2): 80% and 66% | Population Normal (%) ([4]; 24 h, replicate 2): 87% | Population Pyknosed Nuclei (%) ([4]; 24 h, replicate 2): 5% and 8% | Population Tubulin-Different-Phenotype (%) ([4]; 24 h, replicate 2): 19% and 39% | Total Cell Count ([4]; 24 h, replicate 2): 108 and 180 | Population Apoptotic (%) ([5]; 12 h, replicate 1): 19% and 14% | Population Fragmented Nuclei (%) ([5]; 12 h, replicate 1): 25% and 9% | Population Healthy Nuclei (%) ([5]; 12 h, replicate 1): 48% and 56% | Population Hoechst High Intensity Objects (%) ([5]; 12 h, replicate 1): 16% and 14% | Population Membrane Permeable-Phenotype (%) ([5]; 12 h, replicate 1): 5% and 3% | Population Mitochondria Different-Phenotype (%) ([5]; 12 h, replicate 1): 5% and 8% | Population Mitotic Cells (%) ([5]; 12 h, replicate 1): 80% and 85% | Population Normal (%) ([5]; 12 h, replicate 1): 83% and 85% | Population Pyknosed Nuclei (%) ([5]; 12 h, replicate 1): 26% and 33% | Population Tubulin-Different-Phenotype (%) ([5]; 12 h, replicate 1): 7% and 10% | Total Cell Count ([5]; 12 h, replicate 1): 591 and 756 | Population Apoptotic (%) ([5]; 12 h, replicate 2): 15% and 10% | Population Fragmented Nuclei (%) ([5]; 12 h, replicate 2): 3% and 6% | Population Healthy Nuclei (%) ([5]; 12 h, replicate 2): 82% and 88% | Population Hoechst High Intensity Objects (%) ([5]; 12 h, replicate 2): 5% and 2% | Population Membrane Permeable-Phenotype (%) ([5]; 12 h, replicate 2): 1% | Population Mitochondria Different-Phenotype (%) ([5]; 12 h, replicate 2): 21% | Population Mitotic Cells (%) ([5]; 12 h, replicate 2): 84% and 89% | Population Normal (%) ([5]; 12 h, replicate 2): 94% and 97% | Population Tubulin-Different-Phenotype (%) ([5]; 12 h, replicate 2): 14% and 5% | Total Cell Count ([5]; 12 h, replicate 2): 1063 and 1470 | Population Apoptotic (%) ([5]; 24 h, replicate 1): 15% and 24% | Population Fragmented Nuclei (%) ([5]; 24 h, replicate 1): 10% and 21% | Population Healthy Nuclei (%) ([5]; 24 h, replicate 1): 63% and 62% | Population Hoechst High Intensity Objects (%) ([5]; 24 h, replicate 1): 9% and 10% | Population Membrane Permeable-Phenotype (%) ([5]; 24 h, replicate 1): 6% | Population Mitochondria Different-Phenotype (%) ([5]; 24 h, replicate 1): 7% and 4% | Population Mitotic Cells (%) ([5]; 24 h, replicate 1): 84% and 75% | Population Normal (%) ([5]; 24 h, replicate 1): 90% and 89% | Population Pyknosed Nuclei (%) ([5]; 24 h, replicate 1): 25% and 16% | Total Cell Count ([5]; 24 h, replicate 1): 694 and 578 | Population Apoptotic (%) ([5]; 24 h, replicate 2): 9% and 17% | Population Fragmented Nuclei (%) ([5]; 24 h, replicate 2): 14% and 5% | Population Healthy Nuclei (%) ([5]; 24 h, replicate 2): 83% and 87% | Population Hoechst High Intensity Objects (%) ([5]; 24 h, replicate 2): 2% and 5% | Population Membrane Permeable-Phenotype (%) ([5]; 24 h, replicate 2): 5% | Population Mitochondria Different-Phenotype (%) ([5]; 24 h, replicate 2): 1% and 11% | Population Mitotic Cells (%) ([5]; 24 h, replicate 2): 90% and 82% | Population Normal (%) ([5]; 24 h, replicate 2): 97% and 94% | Total Cell Count ([5]; 24 h, replicate 2): 2202 and 1248 | Growth Rate ([6]; 0 h, replicate number 1, timepoint 0 hours): 0 | Growth Rate [6, 7]: 0 | Growth Rate [6, 8]: 1 | Growth Rate [6, 9]: 0 | Growth Rate ([6]; 18 h, replicate number 2, timepoint 18 hours): 1 | Growth Rate [6, 10]: 1 | Growth Rate ([6]; 24 h, replicate number 2, timepoint 24 hours): 0
